# Sampled rows, rich in hits. Any-hit rate of the full collection: about 3.4%.
# M1 ag: human M1 muscarinic receptor agonists, primary screen, Fluo-8 calcium fluorescence, CHO-K1 cells, HTS. Muscarinic acetylcholine receptor M1 (Homo sapiens), P11229. CHO-K1 hM1, agonist mode; 0% DMSO, 100% acetylcholine EC100. activation, % at 3 µM. hit rate 0.33% among 360,000. AID 588814, 2011;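 active = activation above the run's mean compound activation plus 3 SD, cut at about 16% in these data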;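 note: peak over basal fluorescence ratio within a 140 s kinetic read after compound addition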
# Target sequence (P11229 whole entry, looked up): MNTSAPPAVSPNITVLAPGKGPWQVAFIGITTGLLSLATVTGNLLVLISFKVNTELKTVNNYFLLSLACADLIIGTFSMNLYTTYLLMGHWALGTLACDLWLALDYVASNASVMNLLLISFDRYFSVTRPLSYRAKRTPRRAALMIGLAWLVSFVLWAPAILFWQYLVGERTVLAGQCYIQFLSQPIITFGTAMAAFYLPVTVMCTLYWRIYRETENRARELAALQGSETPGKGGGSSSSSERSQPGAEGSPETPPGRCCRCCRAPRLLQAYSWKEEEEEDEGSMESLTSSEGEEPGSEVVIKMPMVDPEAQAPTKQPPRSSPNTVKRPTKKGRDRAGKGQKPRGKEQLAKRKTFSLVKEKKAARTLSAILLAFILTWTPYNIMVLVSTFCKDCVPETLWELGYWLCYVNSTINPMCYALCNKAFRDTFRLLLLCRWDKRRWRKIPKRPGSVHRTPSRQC
# CHRM1 antagonist: human M1 muscarinic receptor antagonists, primary screen, CHO-K1 cells, Fluo-8 calcium fluorescence, 1536-well; Muscarinic acetylcholine receptor M1 (Homo sapiens), P11229; CHO-K1 hM1, ACh EC80 antagonist; inhibition, % at 3 µM; hit rate 1.3% among 360,000;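 active = percent inhibition above its own plate's cutoff, namely the mean of that plate's compound wells plus 3 SD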;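 note: peak over basal fluorescence ratio during 140 s after agonist addition; 0% = ACh EC80 plus DMSO and 100% = DMSO alone without agonist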
# TAAR1 antagonist: human TAAR1 antagonists, primary screen, Fluo-8 calcium fluorescence, CHO RD-HGA16 cells. hit rate 1.5% among 360,000. inhibition, % at 3 µM. Trace amine-associated receptor 1 (Homo sapiens), Q96RJ0. antagonist. AID 624466, 2012;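 active = inhibition above a per-plate cutoff, the mean inhibition of test compounds on that plate plus 3 SD, cut at about 49% in these data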;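 note: 0% = DMSO plus EC80 beta-PEA response and 100% = DMSO alone without agonist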
#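 System: RD-HGA16 CHO cells with stable hTAAR1 and Gα16 | Probe or stimulus: EC80 β-phenethylamine stimulus | Dosing: 3 µM, single point | Times: Dye loading 75 min at 37 °C, then 30 min room temperature | Measured by: Fluo-8 calcium-sensitive fluorescence | Read-out basis: % inhibition of agonist calcium response | Replicates: n of 1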
# TAAR1 agonist: human TAAR1 agonists, primary screen, Fluo-8 calcium fluorescence, CHO RD-HGA16 cells; Trace amine-associated receptor 1 (Homo sapiens), Q96RJ0; vehicle wells 0%, saturating PEA agonist 100%; activation, % at 3 µM; hit rate 0.99% among 360,000; AID 624467, 2012;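 active = activation above the mean activation of all test compounds in the run plus 3 SD, cut at about 38% in these data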
#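 Benchmarks: low control DMSO, high control PEA (EC100); System: CHO RD-HGA16 cells carrying human TAAR1 plus Gα16; Detection: Fluo-8 fluorescence, 5 s baseline then 140 s kinetic read; Schedule: 17-24 h plating, Fluo-8 75 min 37 °C, 30 min RT; Read-out basis: % activation from peak over basal fluorescence ratio, DMSO-to-PEA scaled.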
# CHRM1 PAM: human M1 muscarinic receptor positive allosteric modulators, primary screen, CHO-K1 cells, Fluo-8 calcium fluorescence, 1536-well; Muscarinic acetylcholine receptor M1 (Homo sapiens), P11229; CHO-K1 hM1, ACh EC20; 0% = ACh EC20, 100% = maximal ACh; activation, % at 3 µM; hit rate 0.088% among 360,000; in the data active = activation above about 19%, passing the limit was not always enough
# Active calls of the source: *; . = no result shown.
SMILES,M1 ag,CHRM1 antagonist,TAAR1 antagonist,TAAR1 agonist,CHRM1 PAM
CC1CC1c1ccc(/C=C(\C#N)C(=O)Nc2ccccc2Cl)o1 (stereo unspecified),-8,8,2,2,-1
O=C1c2[nH]nc(-c3ccccc3)c2C(c2ccc(F)cc2)N1Cc1ccccc1 (stereo unspecified),.,.,-19,6,.
COC(=O)[C@]12C[C@H](CC(=O)N3CCOCC3)C(=O)N(Cc3ccccc3)C1=C[C@H](C1CCCC1)O[C@@H]2C,.,.,-4,1,.
COc1ccc(-c2ccc3[nH]c4c(c3c2)CCN2C(=O)[C@@H]([C@H](C)O)[C@@H](N(C)C(=O)Nc3ccc(F)cc3)C[C@@H]42)cc1,6,-1,49*,7,14
COc1ccc(-c2cc(C(=O)Nc3ccccc3SC)no2)cc1,-2,-6,-14,2,8
C[N+]1(C)CCC(=C(c2ccccc2)c2ccccc2)CC1,-7,98*,11,0,-25
O=C(Nc1ccncc1)c1ccc2c(c1)S(=O)(=O)c1ccccc1C2=O,3,7,52*,38*,-12
CCOC(=O)C1=C(C)NC(=O)NC1c1ccc(N(CC)CC)cc1 (stereo unspecified),-12,30*,-52,-1,-24
CC1CCCN(CCOc2cccc(Oc3ccccc3)c2)C1 (stereo unspecified),-8,17,-12,15,-18
O=C(CSc1n[nH]c(-c2ccc(Br)cc2)n1)NC1CCCC1,0,25,67*,43*,-18
CCOc1ccc(-c2cc(C(=O)NCc3ccc(C(F)(F)F)cc3)[nH]n2)c(C)c1,-3,2,37,3,-3
CCCNC(=O)c1cc2c(c(-c3cccc(-c4cc5ccccc5o4)c3)n1)[C@@H](CCO)N(C(=O)NC(C)C)C2,.,.,42,4,.
O=C(Nc1ccc2c(c1)OCO2)c1ccc2sc([C@H]3C[C@H](O)[C@@H](CO)O3)nc2c1,3,-24,2,1,28*
CS(=O)(=O)N(Cc1nc(-c2ccc(F)cc2)no1)c1ccccc1Cl,-6,1,4,5,2
CC1(C(=O)Nc2ccc3c(c2)OCCO3)CSCC(=O)N1CCc1ccccc1F (stereo unspecified),.,.,-12,22,.
CCCOc1ccc(C(O)(CCC)CCN2CCCCC2)cc1 (stereo unspecified),-5,66*,10,14,-23
Cc1cccc(C)c1C(=NCCCN(C)C)c1ccccc1,-8,79*,-16,5,-27
O=[N+]([O-])c1ccccc1-c1ccc(/C=N/n2cnnc2)o1,-5,19,3,2,-6
CCOC(=O)c1sc(NC(=O)Nc2ccc(F)cc2)nc1C,-2,27,62*,10,-19
Cc1cnc(C(=O)OCC(=O)N2c3ccccc3NC(=O)C2(C)C)cn1,-3,-10,-3,1,7
CC(=O)N1CCN(C(=O)c2ccc(Cl)c(S(=O)(=O)N3CCc4ccccc43)c2)CC1,-4,-10,5,5,9
O=C(N/N=C/c1cccs1)c1ccc2nc[nH]c2c1,0,35*,18,5,-11
CC(=O)c1cccc(NC(=S)NC(=O)Cc2ccccc2)c1,-5,-4,3,15,2
Cc1nc(NC(=O)COC(=O)CCc2ccccc2)c(Cl)cc1Cl,2,-14,5,1,25*
Cc1ccc(C(=O)N2CCN(S(=O)(=O)c3ccccc3)CC2)cc1,-6,31*,-18,3,-9
COc1cccc(C2(O)CC(C(F)(F)F)=NN2C(=O)c2ccccn2)c1 (stereo unspecified),-4,-11,4,2,10
Cc1sc2c3ccsc3ccc2[n+]1C,6,4,2,26,-6

# From PubChem BioAssay
